Common to all, as to type: functional
For assay [1], the system named is Enterococcus faecalis. The assay can be described thus: Antibacterial activity against Enterococcus faecalis 14-1 after 18 to 24 hrs by two-fold serial dilution method. An outline of the steps:
(§1)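 Twofold serial dilution in agar media against Gram-positive and Gram-negative strains. Plates incubated at 35 °C for 18–24 h. MIC read as the lowest compound concentration giving complete inhibition of bacterial growth.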

In assay [2] the test system is Escherichia coli. The assay can be described thus: Antibacterial activity against Escherichia coli 14-1 after 18 to 24 hrs by two-fold serial dilution method. An outline of the steps:
as §1

Assay [3] concerns Staphylococcus aureus. The assay can be described thus: Antibacterial activity against methicillin-sensitive Staphylococcus aureus 14-1 after 18 to 24 hrs by two-fold serial dilution method. An outline of the steps: as §1
The test system of assay [4] is Staphylococcus aureus. The assay can be described thus: Antibacterial activity against methicillin-sensitive Staphylococcus aureus 14-4 after 18 to 24 hrs by two-fold serial dilution method. Summed up: as §1
Assay [5] concerns Pseudomonas aeruginosa. The assay can be described thus: Antibacterial activity against Pseudomonas aeruginosa ATCC 27853 after 18 to 24 hrs by two-fold serial dilution method. An outline of the steps: as §1
For assay [6], the system named is Escherichia coli. The assay can be described thus: Antibacterial activity against extended-spectrum beta-lactamase producing Escherichia coli 14-2 after 18 to 24 hrs by two-fold serial dilution method. An outline of the steps: as §1
For assay [7], the system named is Escherichia coli. The assay can be described thus: Antibacterial activity against Escherichia coli 14-2 after 18 to 24 hrs by two-fold serial dilution method. An outline of the steps:
as §1

The test system of assay [8] is Escherichia coli. The assay can be described thus: Antibacterial activity against Escherichia coli ATCC 25922 after 18 to 24 hrs by two-fold serial dilution method. An outline of the steps: as §1
Assay [9] has as its system Klebsiella pneumoniae. The assay can be described thus: Antibacterial activity against extended-spectrum beta-lactamase producing Klebsiella pneumoniae 14-19 after 18 to 24 hrs by two-fold serial dilution method. An outline of the steps:
as §1

In assay [10] the test system is Klebsiella pneumoniae. The assay can be described thus: Antibacterial activity against Klebsiella pneumoniae 14-4 after 18 to 24 hrs by two-fold serial dilution method. An outline of the steps:
as §1

Assay [11] has as its system Pseudomonas aeruginosa. The assay can be described thus: Antibacterial activity against Pseudomonas aeruginosa 14-14 after 18 to 24 hrs by two-fold serial dilution method. An outline of the steps: as §1
The test system of assay [12] is Staphylococcus aureus. The assay can be described thus: Antibacterial activity against methicillin-sensitive Staphylococcus aureus 14-3 after 18 to 24 hrs by two-fold serial dilution method. Summed up:
as §1

Assay [13] concerns Staphylococcus epidermidis. The assay can be described thus: Antibacterial activity against methicillin-resistant Staphylococcus epidermidis 14-37 after 18 to 24 hrs by two-fold serial dilution method. An outline of the steps: (§2)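 Agar media, standard twofold serial dilution. MIC is the lowest concentration giving complete inhibition of bacterial growth after incubation at 35 °C for 18–24 h. Ciprofloxacin and levofloxacin were run as comparators.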

In assay [14] the test system is Staphylococcus epidermidis. The assay can be described thus: Antibacterial activity against methicillin-resistant Staphylococcus epidermidis 14-21 after 18 to 24 hrs by two-fold serial dilution method. Summed up: as §2
The subject of assay [15] is Klebsiella pneumoniae. The assay can be described thus: Antibacterial activity against Klebsiella pneumoniae 14-1 after 18 to 24 hrs by two-fold serial dilution method. An outline of the steps:
as §1

A further assay deals with Streptococcus pneumoniae. The assay can be described thus: Antibacterial activity against methicillin-resistant Streptococcus pneumoniae ATCC 19615 after 18 to 24 hrs by two-fold serial dilution method. Summed up: as §2
Assay [16] concerns Staphylococcus epidermidis. The assay can be described thus: Antibacterial activity against methicillin-sensitive Staphylococcus epidermidis 14-2 after 18 to 24 hrs by two-fold serial dilution method. Summed up:
as §1

The test system of assay [17] is Klebsiella pneumoniae. The assay can be described thus: Antibacterial activity against extended-spectrum beta-lactamase producing Klebsiella pneumoniae 14-17 after 18 to 24 hrs by two-fold serial dilution method. Summed up:
as §1

The test system of assay [18] is Enterococcus faecium. The assay can be described thus: Antibacterial activity against Enterococcus faecium 14-6 after 18 to 24 hrs by two-fold serial dilution method. An outline of the steps:
as §1

Assay [19] relates to Pseudomonas aeruginosa. The assay can be described thus: Antibacterial activity against Pseudomonas aeruginosa 14-9 after 18 to 24 hrs by two-fold serial dilution method. Summed up:
as §1

In assay [20] the test system is Klebsiella pneumoniae. The assay can be described thus: Antibacterial activity against Klebsiella pneumoniae 14-3 after 18 to 24 hrs by two-fold serial dilution method. An outline of the steps:
as §1

Assay [21] concerns Enterococcus faecium. The assay can be described thus: Antibacterial activity against Enterococcus faecium 14-2 after 18 to 24 hrs by two-fold serial dilution method. An outline of the steps:
as §1

In assay [22] the test system is Klebsiella pneumoniae. The assay can be described thus: Antibacterial activity against Klebsiella pneumoniae 14-2 after 18 to 24 hrs by two-fold serial dilution method. An outline of the steps:
as §1

For assay [23], the system named is Klebsiella pneumoniae. The assay can be described thus: Antibacterial activity against extended-spectrum beta-lactamase producing Klebsiella pneumoniae 14-18 after 18 to 24 hrs by two-fold serial dilution method. An outline of the steps: as §1
Assay [24] has as its system Mycobacterium tuberculosis. The assay can be described thus: Antimycobacterial activity against Mycobacterium tuberculosis H37Rv ATCC 27294 incubated for 7 days by microplate Alamar Blue assay. Particulars: H37Rv ATCC 27294, 168 h. Summed up: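 Fluorescence read-out. MIC is the lowest concentration that reduces fluorescence by at least 90% relative to the mean of replicate bacterium-only controls. Isoniazid and rifampicin were included as reference drugs.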

The subject of assay [25] is Enterococcus faecium. The assay can be described thus: Antibacterial activity against Enterococcus faecium 14-5 after 18 to 24 hrs by two-fold serial dilution method. An outline of the steps:
as §1

Assay [26] has as its system Staphylococcus aureus. The assay can be described thus: Antibacterial activity against methicillin-resistant Staphylococcus aureus 14-5 after 18 to 24 hrs by two-fold serial dilution method. Summed up:
as §2

In assay [27] the test system is Staphylococcus epidermidis. The assay can be described thus: Antibacterial activity against methicillin-resistant Staphylococcus epidermidis 14-22 after 18 to 24 hrs by two-fold serial dilution method. Summed up:
as §2

In assay [28] the test system is Staphylococcus aureus. The assay can be described thus: Antibacterial activity against Staphylococcus aureus CMCC 26003 after 18 to 24 hrs by two-fold serial dilution method. An outline of the steps:
as §1

Assay [29] deals with Enterococcus faecalis. The assay can be described thus: Antibacterial activity against Enterococcus faecalis 14-2 after 18 to 24 hrs by two-fold serial dilution method. An outline of the steps:
as §1

For assay [30], the system named is Staphylococcus epidermidis. The assay can be described thus: Antibacterial activity against methicillin-resistant Staphylococcus epidermidis 14-39 after 18 to 24 hrs by two-fold serial dilution method. Summed up: as §2
In assay [31] the test system is Escherichia coli. The assay can be described thus: Antibacterial activity against extended-spectrum beta-lactamase producing Escherichia coli 14-1 after 18 to 24 hrs by two-fold serial dilution method. An outline of the steps:
as §1

Assay [32] deals with Pseudomonas aeruginosa. The assay can be described thus: Antibacterial activity against Pseudomonas aeruginosa 14-15 after 18 to 24 hrs by two-fold serial dilution method. An outline of the steps: as §1
In assay [33] the test system is Pseudomonas aeruginosa. The assay can be described thus: Antibacterial activity against Pseudomonas aeruginosa 14-16 after 18 to 24 hrs by two-fold serial dilution method. An outline of the steps: as §1
Assay [34] deals with Staphylococcus aureus. The assay can be described thus: Antibacterial activity against methicillin-resistant Staphylococcus aureus 14-4 after 18 to 24 hrs by two-fold serial dilution method. An outline of the steps: as §2

≈ marks a conversion by molar mass, not a printed value. A value given as a limit tells only on which side of the number the result lay.

What is called MIC is the least concentration at which growth counts as inhibited. Lower therefore signals inhibition by little substance. Broadly, the MIC90 is an inhibitory concentration at the 90% level, which refers to growth in some studies and to a panel of isolates in others. Low readings indicate higher susceptibility, high ones lower susceptibility. Regarding `CO/N=C1/CN(c2c(F)cc3c(=O)c(C(=O)O)cn(C4CC4)c3c2OC)CC1CNC1CC1` (stereo not given), the MIC in the assay with Enterococcus faecalis [1] was above 128 µg/mL; in the assay with Escherichia coli [2], above 128 µg/mL; against Staphylococcus aureus [3], above 128 µg/mL; with Staphylococcus aureus [4], above 128 µg/mL; in the assay on Pseudomonas aeruginosa [5], 128 µg/mL (≈ 279 µM); in the assay with Escherichia coli [6] it was above 128 µg/mL. The MIC against Escherichia coli [7] was above 128 µg/mL; against Escherichia coli [8], 32 µg/mL (≈ 69.8 µM); with Klebsiella pneumoniae [9], above 128 µg/mL; against Klebsiella pneumoniae [10] it was above 128 µg/mL; in the assay on Pseudomonas aeruginosa [11], 128 µg/mL (≈ 279 µM); with Staphylococcus aureus [12] it was above 128 µg/mL. The MIC was above 128 µg/mL in assay [13]; above 128 µg/mL in [14]; above 128 µg/mL with Klebsiella pneumoniae [15]; 64 µg/mL (≈ 140 µM) in the assay with Streptococcus pneumoniae; above 128 µg/mL in assay [16]; above 128 µg/mL in the assay on Klebsiella pneumoniae [17]. The MIC with Enterococcus faecium [18] is above 128 µg/mL; in the assay with Pseudomonas aeruginosa [19], 128 µg/mL (≈ 279 µM); against Klebsiella pneumoniae [20], above 128 µg/mL; in the assay with Enterococcus faecium [21], above 128 µg/mL; against Klebsiella pneumoniae [22], above 128 µg/mL; against Klebsiella pneumoniae [23] it was above 128 µg/mL. Moreover, the MIC against Enterococcus faecium [25] is above 128 µg/mL; against Staphylococcus aureus [26], above 128 µg/mL; in assay [27] it was above 128 µg/mL; against Staphylococcus aureus [28], 8 µg/mL (≈ 17.4 µM); against Enterococcus faecalis [29], 64 µg/mL (≈ 140 µM); in [30], above 128 µg/mL. Also, the MIC in the assay on Escherichia coli [31], against Pseudomonas aeruginosa [32] and against Pseudomonas aeruginosa [33] was 128 µg/mL (≈ 279 µM) in each case. Further, the MIC90 in assay [24] is above 32 µg/mL.

In [24], `CO[C@H]1/C=C/O[C@@]2(C)Oc3c(C)c(O)c4c(O)c(c(/C=N/N5CCN(C)CC5)c(O)c4c3C2=O)NC(=O)/C(C)=C\C=C\[C@H](C)[C@H](O)[C@@H](C)[C@@H](O)[C@@H](C)[C@H](OC(C)=O)[C@@H]1C` [RIFAMPIN] had an MIC90 of 0.05 µg/mL (≈ 0.0608 µM).

In assay [24], `NNC(=O)c1ccncc1` [ISONIAZID] returned an MIC90 of 0.05 µg/mL (≈ 0.365 µM).

`CO/N=C1/CN(c2nc3c(cc2F)c(=O)c(C(=O)O)cn3C2CC2)CC1(C)CNC1CC1` (stereo not given): the minimum inhibitory concentration (MIC) against Enterococcus faecalis [1] was 16 µg/mL (≈ 36.1 µM); in the assay with Escherichia coli [2] it was above 128 µg/mL; in the assay with Staphylococcus aureus [3], 0.5 µg/mL (≈ 1.13 µM); in the assay with Staphylococcus aureus [4], 0.5 µg/mL (≈ 1.13 µM); in the assay with Pseudomonas aeruginosa [5], 32 µg/mL (≈ 72.2 µM); in the assay on Escherichia coli [6], above 128 µg/mL. In addition, the minimal inhibitory concentration (MIC) against Escherichia coli [7] was above 128 µg/mL; in the assay with Escherichia coli [8], 0.5 µg/mL (≈ 1.13 µM); in the assay with Klebsiella pneumoniae [9], 64 µg/mL (≈ 144 µM); with Klebsiella pneumoniae [10], above 128 µg/mL; against Pseudomonas aeruginosa [11], 64 µg/mL (≈ 144 µM); in the assay on Staphylococcus aureus [12] it was 0.25 µg/mL (≈ 0.564 µM). Further, the minimum inhibitory concentration (MIC) amounted to 4 µg/mL (≈ 9.02 µM) in assay [13]; 4 µg/mL (≈ 9.02 µM) in assay [14]; 64 µg/mL (≈ 144 µM) with Klebsiella pneumoniae [15]; 0.25 µg/mL (≈ 0.564 µM) in the assay with Streptococcus pneumoniae; 16 µg/mL (≈ 36.1 µM) in [16]; 64 µg/mL (≈ 144 µM) against Klebsiella pneumoniae [17]. The MIC is 2 µg/mL (≈ 4.51 µM) with Enterococcus faecium [18]; 16 µg/mL (≈ 36.1 µM) with Pseudomonas aeruginosa [19]; above 128 µg/mL against Klebsiella pneumoniae [20]; 4 µg/mL (≈ 9.02 µM) with Enterococcus faecium [21]; 128 µg/mL (≈ 289 µM) with Klebsiella pneumoniae [22]; 4 µg/mL (≈ 9.02 µM) against Staphylococcus aureus [34]. The MIC with Klebsiella pneumoniae [23] is 64 µg/mL (≈ 144 µM); against Enterococcus faecium [25], 4 µg/mL (≈ 9.02 µM); against Staphylococcus aureus [26], 4 µg/mL (≈ 9.02 µM); in assay [27] it was 2 µg/mL (≈ 4.51 µM); with Staphylococcus aureus [28], below 0.008 µg/mL; in the assay with Enterococcus faecalis [29] it was 0.5 µg/mL (≈ 1.13 µM). For the same compound, the minimum inhibitory concentration (MIC) turned out to be 2 µg/mL (≈ 4.51 µM) in assay [30], 32 µg/mL (≈ 72.2 µM) in the assay on Escherichia coli [31], 64 µg/mL (≈ 144 µM) with Pseudomonas aeruginosa [32] and 64 µg/mL (≈ 144 µM) against Pseudomonas aeruginosa [33].

The values are drawn from ChEMBL document CHEMBL3734675, “Synthesis, antimycobacterial and antibacterial activity of fluoroquinolone derivatives containing an 3-alkoxyimino-4-(cyclopropylanimo)methylpyrrolidine moiety” (2015).
